Data from ChEMBL document CHEMBL4673246, “Directing Drugs to Bugs: Antibiotic-Carbohydrate Conjugates Targeting Biofilm-Associated Lectins of Pseudomonas aeruginosa” (J Med Chem, 2020).
Values after ≈ are worked out from the molar mass of the structure shown.

Key:
[1] = Inhibition of Pseudomonas aeruginosa PA14 LecB expressed in Escherichia coli BL21(DE3) cells incubated for 4 to 8 hrs by (N-(fluorescein-5-yl)-N'-(alpha-L-fucopyranosyl ethylene)thiocarbamide) reporter based fluorescence polarization assay
[2] = Inhibition of Pseudomonas aeruginosa PAO1 LecB expressed in Escherichia coli BL21(DE3) cells incubated for 4 to 8 hrs by (N-(fluorescein-5-yl)-N'-(alpha-L-fucopyranosyl ethylene)thiocarbamide) reporter based fluorescence polarization assay
[3] = Cytotoxicity against human A549 cells assessed as growth inhibition at 100 uM after 48 hrs by MTT assay relative to control; format: cell-based; details: read-out: GI
In short: (§1)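 MTT assay: HEK293 or A549 cells seeded at 2 × 10^5 per well. Compounds (final DMSO 1%) were added 24 h after seeding. Living cell mass was read after 48 h.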

[4] = Cytotoxicity against HEK293 cells assessed as growth inhibition at 100 uM after 48 hrs by MTT assay relative to control; format: cell-based; details: human, read-out: GI; in short: as §1
[5] = Clearance in human liver microsomes; format: ADME, Microsome
[6] = Protein binding in human plasma at 1 uM measured up to 6 hrs by LC-MS/MS analysis; format: ADME, cell-free
In short: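 Rapid equilibrium dialysis: human plasma diluted with PBS pH 7.4 on one side, PBS on the other, compound at 1 μM final. Shaken at 37 °C for 6 h. Sampled at 0, 5 and 6 h and quantified by LC-MS/MS. Binding calculated from the concentration difference between chambers. Warfarin as control.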

[7] = Half life in human plasma at 40 uM measured up to 150 mins by LC-MS/MS analysis; format: ADME, cell-free
[8] = Clearance in mouse liver microsomes; format: ADME, Microsome
[9] = test system: Pseudomonas aeruginosa; assay: Antibacterial activity against Pseudomonas aeruginosa PAO1 assessed as growth inhibition after 18 to 20 hrs in presence of PMBN by broth microdilution assay; format: functional; details: time 18-20 hrs
In short: (§2)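 Broth microdilution per EUCAST guidelines in Müller-Hinton broth II (Ca2+/Mg2+ supplemented, pH 7.3). Colonies from overnight LB-agar plates were suspended to OD600 0.08–0.13, diluted 1:100, final inoculum 5 × 10^5 CFU/mL. PMBN at 2 μg/mL was added to the inoculum where indicated. Incubation 37 °C, 18–20 h. MIC was the lowest concentration with no visible growth. At least three independent experiments.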

[10] = test system: Pseudomonas aeruginosa; assay: Antibacterial activity against Pseudomonas aeruginosa PAO1 assessed as growth inhibition after 18 to 20 hrs by broth microdilution assay; format: functional; details: time 18-20 hrs
In short: (§3)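 Overnight LB-agar colonies suspended to OD600 0.08–0.13, diluted 1:100; final inoculum 5 × 10^5 CFU/mL. 37 °C, 18–20 h, humid. MIC = lowest concentration without visible growth; range from at least three independent experiments.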

[11] = test system: Pseudomonas aeruginosa; assay: Antibacterial activity against Pseudomonas aeruginosa PA14 harboring LecB deletion mutant assessed as growth inhibition after 18 to 20 hrs by broth microdilution assay; format: functional; details: time 18-20 hrs; in short: as §3
[12] = test system: Pseudomonas aeruginosa; assay: Antibacterial activity against Pseudomonas aeruginosa PA14 harboring LecA deletion mutant assessed as growth inhibition after 18 to 20 hrs by broth microdilution assay; format: functional; details: time 18-20 hrs; in short: as §3
[13] = test system: Pseudomonas aeruginosa; assay: Antibacterial activity against Pseudomonas aeruginosa PA14 assessed as growth inhibition after 18 to 20 hrs in presence of PMBN by broth microdilution assay; format: functional; details: time 18-20 hrs
In short: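 Cation-supplemented Mueller-Hinton broth II; final inoculum 5 × 10^5 CFU/mL. Incubated at 37 °C for 18–20 h. MIC read visually as the lowest concentration without growth; at least three independent experiments.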

[14] = test system: Pseudomonas aeruginosa; assay: Antibacterial activity against Pseudomonas aeruginosa PA14 assessed as growth inhibition after 18 to 20 hrs by broth microdilution assay; format: functional; details: time 18-20 hrs; in short: as §3
[15] = test system: Staphylococcus carnosus; assay: Antibacterial activity against Staphylococcus carnosus DSM 20501 assessed as growth inhibition after 18 to 20 hrs by broth microdilution assay; format: functional; details: time 18-20 hrs; in short: as §3
[16] = test system: Escherichia coli; assay: Antibacterial activity against Escherichia coli DSM 1116 assessed as growth inhibition after 18 to 20 hrs by broth microdilution assay; format: functional; details: time 18-20 hrs
In short: as §2, with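 “7.3). Test range 128 to 0.125 μg/mL, from DMSO stocks.” for “7.3).”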

[17] = test system: Escherichia coli; assay: Antibacterial activity against Escherichia coli K-12 MG1655 assessed as growth inhibition after 18 to 20 hrs by broth microdilution assay; format: functional; details: time 18-20 hrs; in short: as §3
[18] = Inhibition of Pseudomonas aeruginosa ATCC 33347 LecA expressed in Escherichia coli BL21(DE3) cells incubated for 30 to 60 mins by (N-(fluorescein-5-yl)-N'-(beta-D-(m-aminophenyl)-galactopyranosyl)thiocarbamide) reporter based fluorescence polarization assay
In short: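 LecA at 40 μM with 20 nM fluorescein-galactoside reporter in TBS/Ca. Test compound serial dilutions in 30% DMSO co-solvent, triplicate. Incubation 30–60 min at room temperature, then fluorescence polarization read (ex 485, em 535 nm), blank-corrected for LecA alone. Four-parameter fit with plateaus fixed by the p-nitrophenyl β-D-galactoside control. At least three independent plates.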

[19] = biological target: DNA gyrase (Escherichia coli, UniProt P0AES4+P0AES6); assay: Inhibition of Escherichia coli DNA gyrase using relaxed PBR322 plasmid DNA as substrate incubated for 30 mins by ethidium bromide staining based agarose gel electrophoresis method; format: protein-complex assay
In short: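 E. coli gyrase supercoiling kit. Relaxed pBR322 plus 1 U gyrase per reaction, compound serially diluted in 5% DMSO; 30 min at 37 °C. Stopped with STE buffer and CHCl3/isoamyl alcohol; 1% agarose gel, ethidium bromide stain. Supercoiled band intensity fitted with a four-parameter model, bottom fixed at 0, for IC50; at least three experiments.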

[20] = test system: Pseudomonas aeruginosa; assay: Potency index ratio of Me-alpha-D-Gal IC50 to test compound IC50 for Inhibition of Pseudomonas aeruginosa ATCC 33347 LecA expressed in Escherichia coli BL21(DE3) cells
[21] = test system: Pseudomonas aeruginosa; assay: Potency index ratio of pNP-beta-D-Gal IC50 to test compound IC50 for Inhibition of Pseudomonas aeruginosa ATCC 33347 LecA expressed in Escherichia coli BL21(DE3) cells

SMILES	MIC [9] [µg/mL]	MIC [10] [µg/mL]	MIC [11] [µg/mL]	MIC [12] [µg/mL]	MIC [13] [µg/mL]	MIC [14] [µg/mL]	MIC [15] [µg/mL]	MIC [16] [µg/mL]	MIC [17] [µg/mL]	IC50 [18] [µM]	further results
C[C@@H]1O[C@H](CNS(=O)(=O)c2ccc(CCN=[N+]=[N-])s2)[C@@H](O)[C@H](O)[C@@H]1O	–	–	–	–	–	–	–	–	–	–	IC50 [1]: 1.87 µM; IC50 [2]: 3.91 µM
C[C@@H]1O[C@H](CNS(=O)(=O)c2ccc(CCn3cc(CN4CCN(c5cc6c(cc5F)c(=O)c(C(=O)O)cn6C5CC5)CC4)nn3)s2)[C@@H](O)[C@H](O)[C@@H]1O	32	≥ 64	64 (≈ 84 µM)	≥ 64	64	64 (≈ 84 µM)	≥ 64	16 (≈ 21 µM)	8 (≈ 10.5 µM)	–	inhibition at 48 h, 100 µM [3]: -9%; inhibition at 48 h, 100 µM [4]: 11%; microsomal CLint [5]: 15 µL/min/mg; PPB [6]: 75%; half-life at […], 40 µM [7]: > 2.5 h; microsomal CLint [8]: 10 µL/min/mg; IC50 [1]: 2.24 µM; IC50 [2]: 2.37 µM
O=C(Cn1cc(CN2CCN(c3cc4c(cc3F)c(=O)c(C(=O)O)cn4C3CC3)CC2)nn1)Nc1ccc(S[C@@H]2O[C@H](CO)[C@H](O)[C@H](O)[C@H]2O)cc1	4	16 (≈ 21.6 µM)	–	–	4	–	32 (≈ 43.3 µM)	–	2 (≈ 2.7 µM)	30.4	inhibition at 48 h, 100 µM [3]: 5%; inhibition at 48 h, 100 µM [4]: 8%; microsomal CLint [5]: 10 µL/min/mg; PPB [6]: 69%; half-life at […], 40 µM [7]: > 2.5 h; microsomal CLint [8]: 10 µL/min/mg
O=C(CCCCn1cc(CCN2CCN(c3cc4c(cc3F)c(=O)c(C(=O)O)cn4C3CC3)CC2)nn1)Nc1ccc(S[C@@H]2O[C@H](CO)[C@H](O)[C@H](O)[C@H]2O)cc1	32	> 64	> 64	> 64	32	> 64	≥ 64	4 (≈ 5.03 µM)	16 (≈ 20.1 µM)	26.2	–
O=C(CCCn1cc(CCN2CCN(c3cc4c(cc3F)c(=O)c(C(=O)O)cn4C3CC3)CC2)nn1)Nc1ccc(S[C@@H]2O[C@H](CO)[C@H](O)[C@H](O)[C@H]2O)cc1	32	> 64	> 64	> 64	32	> 64	64 (≈ 81.9 µM)	4 (≈ 5.12 µM)	16 (≈ 20.5 µM)	29.3	–
O=[N+]([O-])c1ccc(O[C@@H]2O[C@H](CO)[C@H](O)[C@H](O)[C@H]2O)cc1	–	–	–	–	–	–	–	–	–	52.7	–
CO[C@H]1O[C@H](CO)[C@H](O)[C@H](O)[C@H]1O	–	–	–	–	–	–	–	–	–	71.7	–
C#CCN1CCN(c2cc3c(cc2F)c(=O)c(C(=O)O)cn3C2CC2)CC1	1	4 (≈ 10.8 µM)	–	–	0.025	2 (≈ 5.41 µM)	–	–	–	–	IC50 [19]: 0.7 µM
O=C(Cn1cc(CCN2CCN(c3cc4c(cc3F)c(=O)c(C(=O)O)cn4C3CC3)CC2)nn1)Nc1ccc(S[C@@H]2O[C@H](CO)[C@H](O)[C@H](O)[C@H]2O)cc1	32	> 64	≥ 64	≥ 64	16	≥ 64	64 (≈ 84.9 µM)	–	8 (≈ 10.6 µM)	21.6	–
[N-]=[N+]=NCCCC(=O)Nc1ccc(S[C@@H]2O[C@H](CO)[C@H](O)[C@H](O)[C@H]2O)cc1	–	–	–	–	–	–	–	–	–	31.1	Ratio IC50 [20]: < 3; Ratio IC50 [21]: < 2
